Measured values reported in ChEMBL document CHEMBL2375313, “Synthesis, in vitro antitumor evaluation and DNA-binding study of novel tetrahydroquinolines and some derived tricyclic and tetracyclic ring systems” (Eur J Med Chem, 2013).
The source made the active and inactive calls. The rule behind the calls is not given here.

Columns and labels:
RXF 393 = experiment: Cytotoxicity against human RXF393 cells assessed as growth inhibition at 10 uM after 48 hrs by sulphorhodamine B assay; assay type: functional; conditions: RXF 393, 48 h, read-out: GI
How it was run: (§1)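 NCI-60 one-dose screen per the NCI Drug Evaluation Branch protocol. Cells given a single 10 µM concentration with 48 h continuous exposure. Growth estimated by sulphorhodamine B protein assay. Result expressed as percentage growth inhibition relative to untreated growth.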

U-251 = experiment: Cytotoxicity against human U251 cells assessed as growth inhibition at 10 uM after 48 hrs by sulphorhodamine B assay; assay type: functional; conditions: U-251, 48 h, read-out: GI; how it was run: as §1
OVCAR-5 = experiment: Cytotoxicity against human OVCAR5 cells assessed as growth inhibition at 10 uM after 48 hrs by sulphorhodamine B assay; assay type: functional; conditions: OVCAR-5, 48 h, read-out: GI; how it was run: as §1
HL-60(TB) = experiment: Cytotoxicity against human HL-60(TB) cells assessed as growth inhibition at 10 uM after 48 hrs by sulphorhodamine B assay; assay type: functional; conditions: HL-60, 48 h, read-out: GI
How it was run: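 NCI-60 one-dose primary screen run to the Drug Evaluation Branch protocol. Cells are exposed to a single 10 µM concentration for 48 h continuously, and growth is read by SRB protein assay. Data are reported as percent growth of treated cells, expressed as % growth inhibition.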

SNB-75 = experiment: Cytotoxicity against human SNB75 cells assessed as growth inhibition at 10 uM after 48 hrs by sulphorhodamine B assay; assay type: functional; conditions: SNB-75, 48 h, read-out: GI; how it was run: as §1
MOLT-4 = experiment: Cytotoxicity against human MOLT4 cells assessed as growth inhibition at 10 uM after 48 hrs by sulphorhodamine B assay; assay type: functional; conditions: MOLT-4, 48 h, read-out: GI; how it was run: as §1
MCF7 = experiment: Cytotoxicity against human MCF7 cells assessed as growth inhibition at 10 uM after 48 hrs by sulphorhodamine B assay; assay type: functional; conditions: MCF7, 48 h, read-out: GI; how it was run: as §1
NCI-H522 = experiment: Cytotoxicity against human NCI-H522 cells assessed as growth inhibition at 10 uM after 48 hrs by sulphorhodamine B assay; assay type: functional; conditions: NCI-H522, 48 h, read-out: GI; how it was run: as §1
[1] = Cytotoxicity against human EKVX cells assessed as growth inhibition at 10 uM after 48 hrs by sulphorhodamine B assay; assay type: functional; conditions: read-out: GI; how it was run: as §1
DU-145 = experiment: Cytotoxicity against human DU145 cells assessed as growth inhibition at 10 uM after 48 hrs by sulphorhodamine B assay; assay type: functional; conditions: DU-145, 48 h, read-out: GI; how it was run: as §1
RPMI-8226 = experiment: Cytotoxicity against human RPMI8226 cells assessed as growth inhibition at 10 uM after 48 hrs by sulphorhodamine B assay; assay type: functional; conditions: RPMI-8226, 48 h, read-out: GI; how it was run: as §1
HCT-116 = experiment: Cytotoxicity against human HCT116 cells assessed as growth inhibition at 10 uM after 48 hrs by sulphorhodamine B assay; assay type: functional; conditions: HCT-116, 48 h, read-out: GI; how it was run: as §1
[2] = Binding affinity to DNA (unknown origin) at 5 mg/mL by RP-TLC plate analysis
How it was run: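 Reversed-phase C18 TLC plates pre-developed in methanol/water 8:2. Compound spotted at origin (5 mg/mL in methanol), then DNA (1 mg/mL in water/methanol 8:2) applied at the same spot. Plates developed in the same eluent; DNA located by anisaldehyde spray (blue). Ethidium bromide as positive control.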

HOP-92 = experiment: Cytotoxicity against human HOP92 cells assessed as growth inhibition at 10 uM after 48 hrs by sulphorhodamine B assay; assay type: functional; conditions: HOP-92, 48 h, read-out: GI; how it was run: as §1
NCI-H23 = experiment: Cytotoxicity against human NCI-H23 cells assessed as growth inhibition at 10 uM after 48 hrs by sulphorhodamine B assay; assay type: functional; conditions: NCI-H23, 48 h, read-out: GI; how it was run: as §1
SF-268 = experiment: Cytotoxicity against human SF268 cells assessed as growth inhibition at 10 uM after 48 hrs by sulphorhodamine B assay; assay type: functional; conditions: SF-268, 48 h, read-out: GI; how it was run: as §1
HCT-15 = experiment: Cytotoxicity against human HCT15 cells assessed as growth inhibition at 10 uM after 48 hrs by sulphorhodamine B assay; assay type: functional; conditions: HCT-15, 48 h, read-out: GI; how it was run: as §1
SNB-19 = experiment: Cytotoxicity against human SNB19 cells assessed as growth inhibition at 10 uM after 48 hrs by sulphorhodamine B assay; assay type: functional; conditions: SNB-19, 48 h, read-out: GI; how it was run: as §1
SF-295 = experiment: Cytotoxicity against human SF295 cells assessed as growth inhibition at 10 uM after 48 hrs by sulphorhodamine B assay; assay type: functional; conditions: SF-295, 48 h, read-out: GI; how it was run: as §1
OVCAR-4 = experiment: Cytotoxicity against human OVCAR4 cells assessed as growth inhibition at 10 uM after 48 hrs by sulphorhodamine B assay; assay type: functional; conditions: OVCAR-4, 48 h, read-out: GI; how it was run: as §1
ACHN = experiment: Cytotoxicity against human ACHN cells assessed as growth inhibition at 10 uM after 48 hrs by sulphorhodamine B assay; assay type: functional; conditions: read-out: GI; how it was run: as §1
UACC-62 = experiment: Cytotoxicity against human UACC62 cells assessed as growth inhibition at 10 uM after 48 hrs by sulphorhodamine B assay; assay type: functional; conditions: UACC-62, 48 h, read-out: GI; how it was run: as §1
K562 = experiment: Cytotoxicity against human K562 cells assessed as growth inhibition at 10 uM after 48 hrs by sulphorhodamine B assay; assay type: functional; conditions: K562, 48 h, read-out: GI; how it was run: as §1
LOX IMVI = experiment: Cytotoxicity against human LOXIMVI cells assessed as growth inhibition at 10 uM after 48 hrs by sulphorhodamine B assay; assay type: functional; conditions: read-out: GI; how it was run: as §1
CAKI-1 = experiment: Cytotoxicity against human Caki1 cells assessed as growth inhibition at 10 uM after 48 hrs by sulphorhodamine B assay; assay type: functional; conditions: CAKI-1, 48 h, read-out: GI; how it was run: as §1
HT-29 = experiment: Cytotoxicity against human HT-29 cells assessed as growth inhibition at 10 uM after 48 hrs by sulphorhodamine B assay; assay type: functional; conditions: HT-29, 48 h, read-out: GI; how it was run: as §1
SK-MEL-2 = experiment: Cytotoxicity against human SK-MEL-2 cells assessed as growth inhibition at 10 uM after 48 hrs by sulphorhodamine B assay; assay type: functional; conditions: SK-MEL-2, 48 h, read-out: GI; how it was run: as §1
Hs-578T = experiment: Cytotoxicity against human Hs578T cells assessed as growth inhibition at 10 uM after 48 hrs by sulphorhodamine B assay; assay type: functional; conditions: read-out: GI; how it was run: as §1
PC-3 = experiment: Cytotoxicity against human PC3 cells assessed as growth inhibition at 10 uM after 48 hrs by sulphorhodamine B assay; assay type: functional; conditions: PC-3, 48 h, read-out: GI; how it was run: as §1
UO-31 = experiment: Cytotoxicity against human UO31 cells assessed as growth inhibition at 10 uM after 48 hrs by sulphorhodamine B assay; assay type: functional; conditions: UO-31, 48 h, read-out: GI; how it was run: as §1
SK-OV-3 = experiment: Cytotoxicity against human SKOV3 cells assessed as growth inhibition at 10 uM after 48 hrs by sulphorhodamine B assay; assay type: functional; conditions: SK-OV-3, 48 h, read-out: GI; how it was run: as §1
M14 = experiment: Cytotoxicity against human M14 cells assessed as growth inhibition at 10 uM after 48 hrs by sulphorhodamine B assay; assay type: functional; conditions: M14, 48 h, read-out: GI; how it was run: as §1
MDA-MB-435 = experiment: Cytotoxicity against human MDA-MB-435 cells assessed as growth inhibition at 10 uM after 48 hrs by sulphorhodamine B assay; assay type: functional; conditions: MDA-MB-435, 48 h, read-out: GI; how it was run: as §1

Row | SMILES | inhibition of growth at 10 µM (RXF 393) | inhibition of growth at 10 µM (U-251) | inhibition of growth at 10 µM (OVCAR-5) | inhibition of growth at 10 µM (HL-60(TB)) | inhibition of growth at 10 µM (SNB-75) | inhibition of growth at 10 µM (MOLT-4) | inhibition of growth at 10 µM (MCF7) | inhibition of growth at 10 µM (NCI-H522) | inhibition of growth at 10 µM [1] | inhibition of growth at 10 µM (DU-145) | inhibition of growth at 10 µM (RPMI-8226) | inhibition of growth at 10 µM (HCT-116) | Activity [2] | inhibition of growth at 10 µM (HOP-92) | inhibition of growth at 10 µM (NCI-H23) | inhibition of growth at 10 µM (SF-268) | inhibition of growth at 10 µM (HCT-15) | inhibition of growth at 10 µM (SNB-19) | inhibition of growth at 10 µM (SF-295) | inhibition of growth at 10 µM (OVCAR-4) | also measured
1 | CC1CCCc2c1nc1nc(SCC(=O)c3ccccc3)nc(N)c1c2-c1ccc(Cl)cc1 (stereo unspecified) | 62.2% | 21.5% | 10% | 22% | < 10% | 44.6% | 30% | 17.5% | 26.7% | 17% | 69.2% | 38.4% | Active | 90% | 24.7% | 23.7% | 71.5% | < 10% | 23.9% | 20% | inhibition of growth at 10 µM (ACHN): 29.3%; inhibition of growth at 10 µM (UACC-62): 70.8%; inhibition of growth at 10 µM (K562): 27.7%; inhibition of growth at 10 µM (LOX IMVI): 14.6%; inhibition of growth at 10 µM (CAKI-1): 11.8%; inhibition of growth at 10 µM (HT-29): 21.5%; inhibition of growth at 10 µM (SK-MEL-2): 14.5%; inhibition of growth at 10 µM (Hs-578T): 38.2%; inhibition of growth at 10 µM (PC-3): 66.8%; inhibition of growth at 10 µM (UO-31): 63%; inhibition of growth at 10 µM (SK-OV-3): < 10%; inhibition of growth at 10 µM (M14): 35%; inhibition of growth at 10 µM (MDA-MB-435): 13%
2 | CCSc1nc(N)c2c(-c3ccc(Cl)cc3)c3c(nc2n1)C(C)CCC3 (stereo unspecified) | 26.6% | 13.6% | 12.3% | < 10% | 33% | 32.5% | < 10% | 21.9% | 12.3% | < 10% | 33.8% | 18.8% | Active | 35.2% | 15.3% | < 10% | 18.8% | < 10% | < 10% | 26.8% | inhibition of growth at 10 µM (ACHN): 30.8%; inhibition of growth at 10 µM (UACC-62): 21.8%; inhibition of growth at 10 µM (K562): 32.4%; inhibition of growth at 10 µM (LOX IMVI): < 10%; inhibition of growth at 10 µM (CAKI-1): < 10%; inhibition of growth at 10 µM (HT-29): 27.7%; inhibition of growth at 10 µM (SK-MEL-2): < 10%; inhibition of growth at 10 µM (Hs-578T): 14.2%; inhibition of growth at 10 µM (PC-3): 25.3%; inhibition of growth at 10 µM (UO-31): 59%; inhibition of growth at 10 µM (SK-OV-3): 15.2%; inhibition of growth at 10 µM (M14): < 10%; inhibition of growth at 10 µM (MDA-MB-435): 14.5%
